According to ChEMBL document CHEMBL3792306, “Antichagasic and trichomonacidal activity of 1-substituted 2-benzyl-5-nitroindazolin-3-ones and 3-alkoxy-2-benzyl-5-nitro-2H-indazoles” (Eur J Med Chem, 2016):

Tests used:
Trypanosoma cruzi [1] = experiment: Antichagasic activity against Trypanosoma cruzi CL-B5 epimastigotes […] assessed as growth inhibition after 72 hrs by beta galactosidase reporter gene assay; assay type: functional, organism-based
Outline: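 Then CPRG (200 µM final, pH 7.4) in Triton X-100 added for 3 h at 37 °C, A595 read. Triplicates, three independent runs; IC50 from dose–response of %growth inhibition, mean ± SD.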

[2] = Cytotoxicity against mouse L929 cells after 48 hrs by resazurin assay; assay type: cell-based; details: read-out: LC50
Outline: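 L929 fibroblasts, 15×10^3 cells/well in MEM, attached 3 h. Exposed to compounds for 48 h at 37 °C, 5% CO2. Resazurin (2 mM solution in PBS) added for 3 h; fluorescence read at 535/590 nm to give % cytotoxicity. Triplicate wells, three independent runs. LC50 taken from concentration vs %C curves, mean ± SD.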

Trypanosoma cruzi [3] = experiment: Antichagasic activity against Trypanosoma cruzi CL-B5 intracellular amastigotes in mouse L929 cells assessed as growth inhibition after 7 days by beta galactosidase reporter gene assay; assay type: functional, organism-based; details: CL-B5, L929, 168 h
Outline: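 L929 fibroblasts (10,000/well, MEM) infected overnight at 33 °C, 5% CO₂ with CL-B5 lacZ tissue-culture trypomastigotes (1:6 cell:parasite). Washed, then 7 days with compound in fresh MEM. CPRG (400 µM final, pH 7.4) in 3% Triton X-100 for 3 h at 37 °C, A595. Triplicates; IC50 from %amastigote growth inhibition curves, mean ± SD.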

[4] = Selectivity index, ratio of LC50 for mouse L929 cells to IC50 for Trypanosoma cruzi CL-B5 lacZ epimastigotes […]; assay type: toxicity, cell-based; details: read-out: Ratio LC50/IC50
Outline: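 SI = LC50 (L929, 48 h resazurin) / epimastigote IC50. […] CPRG (200 µM final, 0.9% Triton X-100, pH 7.4) added for 3 h at 37 °C, A595 read. Triplicates, n = 3; IC50 from %EGI curves.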

[5] = Selectivity index, ratio of LC50 for mouse L929 cells to IC50 for Trypanosoma cruzi CL-B5 lacZ amastigotes in mouse L929 cells; assay type: toxicity, cell-based; details: read-out: Ratio LC50/IC50
Outline: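 SI = LC50 (L929, 48 h resazurin) / amastigote IC50. Amastigotes: L929 cells (10,000/well, MEM) infected overnight at 33 °C with CL-B5 lacZ tissue-culture trypomastigotes (1:6 cell:parasite), washed, then exposed to compounds for 7 days. CPRG (400 µM final, 3% Triton X-100, pH 7.4) added for 3 h at 37 °C, A595 read. Triplicates; IC50 from %AGI curves. Assayed only when epimastigote SI warranted.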

Trypanosoma cruzi [6] = experiment: Antichagasic activity against Trypanosoma cruzi Tulahuen amastigotes in mouse L929 cells assessed as growth inhibition after 96 hrs by beta galactosidase reporter gene assay; assay type: functional, organism-based; details: L929, 96 h
Outline: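 L929 cells (4000/well, RPMIS) held 24 h at 37 °C, then exposed 2 h to Tulahuen C4 lacZ trypomastigotes (1:10). Infection established 48 h, then compounds for 96 h at 37 °C, 5% CO₂. 500 µM CPRG in 0.5% Nonidet P40 for 18 h, A570. Triplicates; IC50 from %inhibition curves, mean ± SD.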

Trypanosoma cruzi [7] = experiment: Antichagasic activity against Trypanosoma cruzi Y strain amastigotes in mouse cardiomyocytes assessed as growth inhibition after 48 hrs by giemsa staining based assay; assay type: functional, organism-based
Outline: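 Primary embryonic Swiss mouse cardiac cells (100,000/well on gelatin-coated coverslips) infected 24 h with Y strain bloodstream trypomastigotes (1:10), washed, then 48 h with compound in DMEM. Bouin-fixed, Giemsa-stained. Infected cells and parasites per infected cell scored in 400 cells in duplicate; endocytic index = product. IC50 from %EI curves, mean ± SD.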

[8] = Cytotoxicity against mouse Cardiomyocytes after 48 hrs by Prestoblue assay; parameters: species or system Cardiomyocyte; details: read-out: LC50
Outline: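 Primary embryonic cardiac cells from Swiss mice, grown in DMEM with CaCl2, L-glutamine, 5% FBS and chick embryo extract. Seeded at 6×10^4 cells/well on gelatin, pre-incubated 24 h, then exposed to compounds for 48 h at 37 °C, 5% CO2. Morphology and contractility checked by light microscopy. PrestoBlue added for 5 h, absorbance read at 570/600 nm. Triplicates, n = 3; LC50 from dose–response, mean ± SD.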

Trypanosoma cruzi [9] = experiment: Antichagasic activity against Trypanosoma cruzi Y strain epimastigotes […] assessed as growth inhibition after 48 hrs by resazurin assay; assay type: functional, organism-based
Outline: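 Y strain epimastigotes (3 × 10⁶/mL, log phase, pre-grown overnight at 28 °C) exposed 48 h at 28 °C, cell-free. Resazurin added for 5 more h, fluorescence read at ex 535/em 590 nm. Triplicates, three independent runs; IC50 from %growth inhibition curves, mean ± SD.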

Trichomonas vaginalis [10] = experiment: Trichomonacidal activity against metronidazole-sensitive Trichomonas vaginalis JH31A#4 trophozoites after 24 hrs by resazurin dye based fluorescence assay; assay type: functional, organism-based; details: JH31A#4, 24 h
Outline: (§1)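 Trophozoites in TYM with 10% FBS, 37 °C, 5% CO₂, seeded at 10⁵/mL in glass tubes. After 5 h, compounds added at 9.37–300 µM final (DMSO <0.2%). Viability read by resazurin fluorimetry after 24 h at 37 °C. Metronidazole 25 µM as reference. At least two runs in triplicate; IC50 with 95% limits by probit.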

[11] = Cytotoxicity against african green monkey Vero cells assessed as inhibition of cell growth after 24 hrs by resazurin dye based fluorescence assay; details: chlorocebus sabaeus
Outline: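 Vero CCL-81 cells (50,000/well, RPMI with 10% FBS) attached 6 h at 37 °C, then 24 h with compound. Resazurin added for 3 h, fluorescence at ex 535/em 590 nm. Triplicates in two independent assays; CC50 and 95% confidence limits by probit analysis.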

[12] = Cytotoxicity against african green monkey Vero cells assessed as inhibition of cell growth at 300 uM after 24 hrs by resazurin dye based fluorescence assay; details: chlorocebus sabaeus, read-out: Activity
[13] = Selectivity index, ratio of CC50 for african green monkey Vero cells to IC50 for metronidazole-sensitive Trichomonas vaginalis JH31A#4 trophozoites; assay type: functional
Outline: (§2)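 Selectivity index = Vero CC50 (24 h resazurin, probit) divided by trophozoite IC50 (24 h resazurin, probit) for the named T. vaginalis isolate.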

Trichomonas vaginalis [14] = experiment: Trichomonacidal activity against metronidazole-resistant Trichomonas vaginalis IR78 trophozoites after 24 hrs by resazurin dye based fluorescence assay; assay type: functional, organism-based; details: IR78, 24 h; outline: as §1
[15] = Selectivity index, ratio of CC50 for african green monkey Vero cells to IC50 for metronidazole-resistant Trichomonas vaginalis IR78 trophozoites; assay type: functional; outline: as §2

SMILES	IC50 (Trypanosoma cruzi [1]) [µM]	CC50 at 48 h [2] [µM]	IC50 (Trypanosoma cruzi [3]) [µM]	selectivity ratio [4]	selectivity ratio [5]	IC50 (Trypanosoma cruzi [6]) [µM]	IC50 (Trypanosoma cruzi [7]) [µM]	CC50 at 48 h [8] [µM]	IC50 (Trypanosoma cruzi [9]) [µM]	IC50 (Trichomonas vaginalis [10]) [µM]	CC50 at 24 h [11] [µM]	inhibition at 24 h, 300 µM [12] [%]	Ratio CC50/IC50 [13]	IC50 (Trichomonas vaginalis [14]) [µM]	Ratio CC50/IC50 [15]
O=C(Cn1ccnc1[N+](=O)[O-])NCc1ccccc1 [BENZNIDAZOLE]	22.7	> 256	0.68	> 11.3	> 376	1.66	1.77	> 100							
O=c1c2cc([N+](=O)[O-])ccc2n(CCO)n1Cc1ccccc1	1.58	> 256	0.22	> 162	> 1160	0.81	0.6	> 100	3.18	17.9	> 300	< 20	>16.7		
O=[N+]([O-])c1ccc2nn(Cc3ccccc3)c(OCCCO)c2c1	64.9	> 256		> 3.94						7.25	> 300	14.5	>41.4	9.11	>32.9
